# Source: ChEMBL document CHEMBL2375283, “Design and synthesis of 1-aryl-5-anilinoindazoles as c-Jun N-terminal kinase inhibitors” (Bioorg Med Chem Lett, 2013)
# Tests used:
# [1] = molecular target: Mitogen-activated protein kinase 8 (Homo sapiens, UniProt P45983); experiment: Inhibition of JNK1 (unknown origin)-mediated ATF2 Thr71 phosphorylation by HTRF assay
# How it was run: (§1)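 The kinase reaction used biotinylated ATF2 substrate with ATP. The phospho-Thr71-ATF2 product was detected by HTRF with a Europium-cryptate labeled anti-phospho-Thr71-ATF2 antibody. IC50 values are averages of two or more experiments.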
# [2] = Drug uptake in C57BL6 mouse brain at 10 mg/kg, ip after 2 hrs; assay type: ADME, organism-based; parameters: dose 10 mg/kg, route intraperitoneal; settings: read-out: Drug uptake
# How it was run: (§2)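 C57Bl6 mice (n = 3) were given 10 mg/kg intraperitoneally. Blood and brain were collected 2 h later, and plasma was frozen at −80 °C. Plasma (1:5 v/v) and brain (1:5 w/v) were mixed with acetonitrile, and brain was probe-sonicated. Drug levels were measured by LC–MS/MS against standards prepared in plasma or in blank brain matrix.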
# Homo sapiens = species on record: Homo sapiens; experiment: Selectivity ratio of IC50 for JNK1 (unknown origin) to IC50 for JNK3 (unknown origin)
# [3] = Half life in human liver microsomes; assay type: ADME, Microsome
# [4] = molecular target: Mitogen-activated protein kinase 10 (Homo sapiens, UniProt P53779); experiment: Inhibition of JNK3 (unknown origin)-mediated ATF2 Thr71 phosphorylation by HTRF assay; how it was run: as §1
# [5] = AUC in Sprague-Dawley rat at 1 mg/kg, iv and 2 mg/kg, po; assay type: ADME, organism-based; settings: plasma
# How it was run: (§3)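 Rats received compound intravenously at 1 mg/kg or by oral gavage at 2 mg/kg. Blood was sampled at 5, 15 and 30 min and at 1, 2, 4, 6 and 8 h into EDTA tubes, and plasma was obtained by centrifugation. Plasma proteins were precipitated with acetonitrile, and drug levels were quantified by LC–MS/MS.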
# [6] = Plasma clearance in Sprague-Dawley rat at 1 mg/kg, iv and 2 mg/kg, po; assay type: ADME, organism-based; how it was run: as §3
# [7] = Oral bioavailability in Sprague-Dawley rat at 2 mg/kg; assay type: ADME, organism-based; settings: in vivo; how it was run: as §3
# [8] = Half life in Sprague-Dawley rat at 1 mg/kg, iv and 2 mg/kg, po; assay type: ADME, organism-based; settings: in vivo; how it was run: as §3
# [9] = Plasma concentration in C57BL6 mouse at 10 mg/kg, ip after 2 hrs; assay type: ADME, organism-based; parameters: dose 10 mg/kg, route intraperitoneal; how it was run: as §2
# [10] = Half life in rat liver microsomes; assay type: ADME, Microsome
# [11] = molecular target: Mitogen-activated protein kinase 10 (Rattus norvegicus, UniProt P49187); experiment: Inhibition of JNK3-mediated c-Jun phosphorylation in rat INS-1 cells after 3 hrs by ELISA; assay type: cell-based, INS1
# Sequence of Mitogen-activated protein kinase 10 (Rattus norvegicus, UniProt P49187) (P49187 whole entry): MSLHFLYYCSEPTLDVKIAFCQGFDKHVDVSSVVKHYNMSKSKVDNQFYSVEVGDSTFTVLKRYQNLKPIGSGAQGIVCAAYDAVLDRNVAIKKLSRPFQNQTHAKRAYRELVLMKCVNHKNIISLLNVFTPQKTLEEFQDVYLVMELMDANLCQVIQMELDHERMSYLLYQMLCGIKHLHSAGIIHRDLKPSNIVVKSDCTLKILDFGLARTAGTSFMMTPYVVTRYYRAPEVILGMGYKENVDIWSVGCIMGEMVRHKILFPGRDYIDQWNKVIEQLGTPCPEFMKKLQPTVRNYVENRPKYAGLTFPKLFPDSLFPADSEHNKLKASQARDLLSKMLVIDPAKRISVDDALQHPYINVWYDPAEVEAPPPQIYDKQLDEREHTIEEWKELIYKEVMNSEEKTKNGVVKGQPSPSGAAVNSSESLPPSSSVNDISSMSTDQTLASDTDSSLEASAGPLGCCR
# Sequence of Mitogen-activated protein kinase 8 (P45983 whole entry): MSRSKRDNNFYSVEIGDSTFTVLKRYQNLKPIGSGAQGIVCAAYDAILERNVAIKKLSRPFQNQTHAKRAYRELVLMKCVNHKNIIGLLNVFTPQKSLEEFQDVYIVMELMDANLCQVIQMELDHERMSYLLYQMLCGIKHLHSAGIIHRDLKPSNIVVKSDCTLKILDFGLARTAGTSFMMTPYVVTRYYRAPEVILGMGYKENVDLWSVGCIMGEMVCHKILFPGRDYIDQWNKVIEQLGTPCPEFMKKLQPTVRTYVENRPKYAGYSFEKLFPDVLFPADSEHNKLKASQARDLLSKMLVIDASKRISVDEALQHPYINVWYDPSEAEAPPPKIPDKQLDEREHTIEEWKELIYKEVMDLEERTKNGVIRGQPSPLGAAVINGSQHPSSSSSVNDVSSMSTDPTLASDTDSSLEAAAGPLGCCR
# Sequence of Mitogen-activated protein kinase 10 (Homo sapiens, UniProt P53779) (P53779 whole entry): as the sequence (P49187 whole entry) above, with H27Q, S32Y, V33I, V34A counted along it
SMILES,IC50 [1],concentration at 2 h [2],Ratio IC50 (Homo sapiens),half-life [3],IC50 [4],AUC [5],clearance [6],bioavailability [7],half-life [8],concentration at 2 h [9],half-life [10],IC50 [11]
Cc1cccc(NC(=O)c2cccc(-n3ncc4cc(Nc5ccccc5F)ccc43)c2)c1,470 nM,30 nM,5,8.9 min,120 nM,0.5 µM·h,79 mL/min/kg,7%,18 min,350 nM,6 min,–
CN1CCN(CCNC(=O)c2cccc(-n3ncc4cc(Nc5c(Cl)cccc5Cl)ccc43)c2)CC1,1200 nM,810 nM,5,–,50 nM,0.38 µM·h,34 mL/min/kg,20%,120 min,2120 nM,–,–
O=C(NCCN1CCOCC1)c1cccc(-n2ncc3cc(Nc4c(Cl)cccc4Cl)ccc32)c1,1380 nM,–,5,–,77 nM,–,–,–,–,–,–,–
O=C(NCCN1CCOCC1)c1ccnc(-n2ncc3cc(Nc4ccccc4Cl)ccc32)c1,2300 nM,1400 nM,10,–,120 nM,0.01 µM·h,54 mL/min/kg,5%,30 min,530 nM,–,5300 nM
O=C(NCCN1CCOCC1)c1cccc(-n2ncc3cc(Nc4ccccc4)cnc32)c1,1200 nM,–,10,–,170 nM,–,–,–,–,–,–,–
O=C(NCCN1CCOCC1)c1cc(-n2ncc3cc(Nc4c(Cl)cccc4Cl)ccc32)ccn1,–,–,10,–,640 nM,–,–,–,–,–,–,–
COc1cc(NC(=O)c2cccc(-n3ncc4cc(Nc5ccccc5C)ccc43)c2)cc(OC)c1OC,–,–,5,–,59 nM,–,–,–,–,–,–,–
Cc1cccc(Nc2ccc3c(cnn3-c3cccc(C(=O)NCCN4CCN(C5CCC5)CC4)c3)c2)c1Cl,970 nM,3900 nM,5,–,40 nM,0.72 µM·h,25 mL/min/kg,27%,198 min,1200 nM,–,–
O=C(NCCN1CCOCC1)c1cccc(-n2ncc3cc(Nc4ccccc4Cl)ccc32)c1,750 nM,550 nM,5,–,54 nM,–,–,–,–,560 nM,–,4100 nM
Cc1cccc(NC(=O)c2cccc(-n3ncc4cc(Nc5ccccc5C)ccc43)c2)c1,–,–,5,–,250 nM,–,–,–,–,–,–,–
O=C(NCCN1CCOCC1)c1cccc(-n2ncc3cc(Nc4ccccc4Cl)ncc32)c1,1300 nM,–,10,–,80 nM,–,–,–,–,–,–,–
CN1CCN(CCNC(=O)c2cncc(-n3ncc4cc(Nc5c(Cl)cccc5Cl)ccc43)c2)CC1,–,–,10,–,110 nM,–,–,–,–,–,–,–
NC(=O)c1cccc(-n2ncc3cc(Nc4ccccc4F)ccc32)c1,730 nM,–,5,–,63 nM,–,–,–,–,–,–,–
O=C(NCCN1CCOCC1)c1cccc(-n2ncc3cc(Nc4ccccc4Cl)ccc32)n1,7010 nM,–,10,–,640 nM,–,–,–,–,–,–,–
COc1cc(NC(=O)c2cccc(-n3cc(Nc4nc5ccccc5[nH]4)cn3)c2)cc(OC)c1OC,–,–,–,–,> 20000 nM,–,–,–,–,–,–,–
O=C(NCCN1CCOCC1)c1cccc(-n2ncc3cc(Nc4ccccn4)ccc32)c1,7100 nM,–,5,–,1400 nM,–,–,–,–,–,–,–
CCOc1ccc(NC(=O)c2cccc(-n3ncc4cc(Nc5ccccc5F)ccc43)c2)cc1OC,430 nM,–,5,–,46 nM,–,–,–,–,–,–,–
Cc1cccc(CC(=O)Nc2cnn(-c3cccc(C(=O)NC4CCOC(C)(C)C4)c3)c2)c1 (stereo not given),≥ 20000 nM,–,> 25,–,1100 nM,–,–,–,–,–,–,–
COc1ccccc1Nc1ccc2c(cnn2-c2cccc(C(=O)NCCCN3CCOCC3)c2)c1,–,–,5,–,43 nM,–,–,–,–,–,–,–

# Now those with a lower IC50 [4], led by results:
IC50 [1],concentration at 2 h [2],Ratio IC50 (Homo sapiens),half-life [3],IC50 [4],AUC [5],clearance [6],bioavailability [7],half-life [8],concentration at 2 h [9],half-life [10],IC50 [11],SMILES
170 nM,–,5,–,38 nM,–,–,–,–,–,–,–,Cc1cc(NC(=O)c2cccc(-n3ncc4cc(Nc5ccccc5F)ccc43)c2)ccc1N1CCOCC1
800 nM,–,5,–,35 nM,–,–,–,–,–,–,≥ 20000 nM,O=C(NCCO)c1cccc(-n2ncc3cc(Nc4ccccc4Cl)ccc32)c1
920 nM,690 nM,–,–,33 nM,–,–,–,–,240 nM,–,≥ 20000 nM,O=C(NCCCN1CCOCC1)c1ccc(-n2ncc3cc(Nc4ccccc4Cl)ccc32)cc1
160 nM,–,5,–,32 nM,–,–,–,–,–,–,–,Cc1cc(NC(=O)c2cccc(-n3ncc4cc(Nc5ccccc5Cl)ccc43)c2)ccc1N1CCOCC1
200 nM,–,10,12.8 min,24 nM,–,–,–,–,–,5.8 min,–,COc1cc(NC(=O)c2cccc(-n3ncc4cc(Nc5ccccc5)ccc43)c2)cc(OC)c1OC
–,–,5,–,22 nM,–,–,–,–,–,–,–,O=C(NCCCN1CCOCC1)c1cccc(-n2ncc3cc(Nc4ccccc4F)ccc32)c1
410 nM,570 nM,5,8.6 min,15 nM,0.01 µM·h,123 mL/min/kg,6%,30 min,280 nM,5.6 min,–,O=C(NCCCN1CCOCC1)c1cccc(-n2ncc3cc(Nc4ccccc4Cl)ccc32)c1
93 nM,–,5,–,12 nM,–,–,–,–,–,–,–,COc1cc(NC(=O)c2cccc(-n3ncc4cc(Nc5ccccc5Cl)ccc43)c2)cc(OC)c1OC
73 nM,50 nM,5,–,9 nM,0.05 µM·h,57 mL/min/kg,5%,90 min,790 nM,–,–,COc1cc(NC(=O)c2cccc(-n3ncc4cc(Nc5ccccc5F)ccc43)c2)cc(OC)c1OC
